From ChEMBL document CHEMBL1777776, “Identification of 2-mercaptohexanoic acids as dual inhibitors of 5-lipoxygenase and microsomal prostaglandin E₂ synthase-1” (Bioorg Med Chem, 2011) come the findings set out here.

Structures are written as SMILES. pIC50: −log10 of the molar value. Calls of active or inactive are those of the source. No cut-off for these calls is given here.

Series [1] deals with T1, Polyunsaturated fatty acid 5-lipoxygenase (Homo sapiens, UniProt P09917).
T1 sequence (P09917 whole entry): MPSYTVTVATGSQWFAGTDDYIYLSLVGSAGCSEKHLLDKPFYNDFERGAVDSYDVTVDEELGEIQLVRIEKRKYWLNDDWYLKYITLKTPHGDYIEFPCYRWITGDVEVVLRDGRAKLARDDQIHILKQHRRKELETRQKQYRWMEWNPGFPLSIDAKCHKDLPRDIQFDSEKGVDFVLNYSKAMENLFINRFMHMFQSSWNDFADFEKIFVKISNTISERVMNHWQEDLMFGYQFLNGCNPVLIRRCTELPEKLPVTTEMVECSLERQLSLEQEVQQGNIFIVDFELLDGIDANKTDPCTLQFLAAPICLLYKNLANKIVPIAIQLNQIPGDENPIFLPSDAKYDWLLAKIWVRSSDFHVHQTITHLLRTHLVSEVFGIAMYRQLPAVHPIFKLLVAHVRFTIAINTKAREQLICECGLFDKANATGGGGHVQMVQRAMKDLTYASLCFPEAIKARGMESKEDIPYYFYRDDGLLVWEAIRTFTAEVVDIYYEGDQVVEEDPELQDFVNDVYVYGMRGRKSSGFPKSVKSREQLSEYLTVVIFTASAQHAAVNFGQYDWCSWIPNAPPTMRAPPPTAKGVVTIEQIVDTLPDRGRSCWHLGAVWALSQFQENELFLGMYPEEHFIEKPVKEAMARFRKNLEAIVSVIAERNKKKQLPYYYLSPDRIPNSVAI
In words: Inhibition of human recombinant 5-lipoxygenase expressed in Escherichia coli BL21 assessed as enzyme product formation using arachidonic acid as substrate after 10 mins by RP-HPLC analysis. A digest of the protocol: (§1)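 Human 5-LO expressed in E. coli BL21 (pT3-5LO), affinity-purified and used at once. 0.5 µg enzyme in 1 ml PBS/EDTA with 1 mM ATP preincubated with compound 5–10 min at 4 °C, then warmed 30 s at 37 °C. Reaction started with 2 mM CaCl₂ and AA (routinely 20 µM), with or without 1 µM 13(S)-HpODE. Run 10 min at 37 °C, stopped with ice-cold methanol, products analysed by HPLC. Washout: 10-fold dilution (10 to 1 µM).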

For series [2], the target named is T2, Polyunsaturated fatty acid 5-lipoxygenase (Homo sapiens) (UniProt P09917).
T2 sequence (whole entry): T1 sequence (P09917 whole entry)
In words: Inhibition of human recombinant 5-lipoxygenase expressed in Escherichia coli BL21 assessed as residual activity by measuring enzyme product formation using arachidonic acid as substrate at 10 uM after 10 mins by RP-HPLC analysis. A digest of the protocol:
as §1

The next series has as its system A549. Briefly: Cytotoxicity against human A549 cells assessed as cell viability at 10 uM after 16 hrs by MTT assay. The series is classed as cell-based. As to conditions: a549, 5 h, in the assay text read “5 hrs” for “16 hrs”. Summed up:
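A549 cells plated at 4 × 10⁴ cells per well, incubated 16 h at 37 °C, 5% CO₂, then exposed to 10 µM compound or DMSO (≤0.3% final) for 5 h. MTT added for 4 h, formazan solubilized with SDS in 20 mM HCl, absorbance at 595 nm read relative to vehicle-treated cells.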
For orientation: Tetrazolium assays rely on reduction of a dye to a coloured formazan, in cell work by metabolically active cells.

A further series has as its target T3, Prostaglandin E synthase (Homo sapiens, UniProt O14684).
T3 sequence (O14684 whole entry): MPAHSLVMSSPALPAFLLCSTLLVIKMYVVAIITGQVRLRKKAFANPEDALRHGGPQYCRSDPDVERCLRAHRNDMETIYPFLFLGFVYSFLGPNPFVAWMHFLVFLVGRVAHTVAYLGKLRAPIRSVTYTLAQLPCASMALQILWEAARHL
Briefly: Inhibition of mPGES-1 in human IL-1beta-stimulated A549 cell microsomes assessed as reduction of PGE2 formation from PGH2 after 15 mins. More on the design: species or system Microsome. A digest of the protocol: (§2)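 Microsomes from A549 cells stimulated 72 h with IL-1β (1 ng/ml), diluted to 50 µg/ml in 0.1 M potassium phosphate pH 7.4 with 2.5 mM glutathione. Preincubated with compound (1% DMSO final) 15 min at 4 °C. Reaction started with 20 µM PGH₂, run 1 min at 4 °C, stopped with FeCl₂/citric acid containing 11β-PGE₂; PGE₂ quantified. Mean of n = 3–5.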

In series [3] the target is T1, Polyunsaturated fatty acid 5-lipoxygenase. In words: Inhibition of 5-lipoxygenase in A23187-stimulated human PMNL assessed as enzyme product formation preincubated 15 mins by RP-HPLC analysis in presence of exogenous arachidonic acid. A digest of the protocol:
(§3)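 Freshly isolated human PMNL (5 × 10⁶/ml PGC buffer: PBS pH 7.4, 1 mg/ml glucose, 1 mM CaCl₂) preincubated with compound 15 min at 37 °C. Stimulated with 2.5 µM A23187 plus exogenous AA for 10 min at 37 °C. Stopped with methanol, PGB₁ added as internal standard, lipoxygenase products analysed by HPLC. Mean of n = 3–5.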

The target in series [4] is T2, Polyunsaturated fatty acid 5-lipoxygenase (Homo sapiens). In words: Inhibition of 5-lipoxygenase in A23187-stimulated human PMNL assessed as residual activity by measuring enzyme product formation at 10 uM preincubated 15 mins by RP-HPLC analysis in presence of exogenous arachidonic acid. A digest of the protocol: as §3
In series [5] the target is T4, Prostaglandin E synthase (Homo sapiens) (UniProt O14684).
T4 sequence (whole entry): T3 sequence (O14684 whole entry)
Briefly: Inhibition of mPGES-1 in human IL-1beta-stimulated A549 cell microsomes assessed as residual activity by measuring reduction of PGE2 formation from PGH2 at 10 uM after 15 mins. Conditions: Microsome. A digest of the protocol:
as §2

As a reminder, the pIC50 is the negative decadic logarithm of the IC50, by convention in mol/L. For the compound `CCCCC(Sc1ccc(OCCCOc2ccccc2C)cc1)C(=O)O` (stereo not drawn), the pIC50 is under 5.00 in series [1], 5.06 on Prostaglandin E synthase and 5.32 in series [3]. Further, the Activity in series [2] is 58.3%; with A549, “Non-toxic”.

Turning to `CCCCC(Sc1ccc(OCCCOc2ccc(Cl)cc2OC)cc1)C(=O)O` (stereo not drawn), the Activity in series [4] is 79.3%; in series [2], 59.2%; with A549 it was “Non-toxic”. The pIC50 in series [1] is under 5.00; on Prostaglandin E synthase it was 5.03; in series [3], under 5.00.

On to `Cc1cccc(OCCCOc2ccc(SCC(=O)O)cc2)c1C`, for which the Activity is 69.6% in series [4], 72.4% in series [2], “Non-toxic” with A549 and 75.4% in series [5]. Moreover, the pIC50 (in series [1]; at Prostaglandin E synthase; in series [3]) was under 5.00 in each case.

In the case of `CCCC/C(=C\c1ccc(OCCCOc2cccc(C)c2C)cc1)C(=O)O`, the pIC50 in series [1] was under 5.00; at Prostaglandin E synthase it was under 5.00; in series [3], 5.80. For the same compound, the Activity in series [2] is 88.9%; in the series on A549, “Non-toxic”; in series [5], 28.3%.

Regarding `CCCCC(Sc1ccc(OCCCOc2ccccc2C(C)C)cc1)C(=O)O` (stereo not drawn), the pIC50 is 5.11 in series [1], 5.39 on Prostaglandin E synthase and 5.80 in series [3]. The Activity result with A549 is listed as “Non-toxic”.

Consider `CCCCC(Sc1ccc(OCCCOc2ccccc2)cc1)C(=O)O` (stereo not drawn), for which the pIC50 in series [1] is under 5.00; on Prostaglandin E synthase, under 5.00; in series [3], 5.02. The results for the Activity (in series [2]; in the series with A549; in series [5]) were 69.4%, “Non-toxic” and 81.9%, respectively.

On to `CCCCC(Sc1ccc(OCCCOc2ccc(-c3ccccc3)cc2)cc1)C(=O)OCC` (stereo not drawn), for which the values for the Activity (in series [4]; in series [2]; with A549) were 91.5%, 83% and “Non-toxic”, respectively. Further, the pIC50 in series [1] and in series [3] was under 5.00 each time.

Take `CCCCC(Sc1ccc(OCCCOc2ccccc2OC)cc1)C(=O)O` (stereo not drawn): the Activity in series [4] was 57.4%; in series [2] it was 79.4%; with A549, “Non-toxic”; in series [5], 88.3%. The pIC50 (in series [1]; at Prostaglandin E synthase; in series [3]) was under 5.00 in each case.

Take `CCCC[C@H](Sc1ccc(OCCCOc2cccc(C)c2C)cc1)C(=O)O`: the pIC50 in series [1] was 5.09; at Prostaglandin E synthase it was 5.34; in series [3] it was 5.70. Moreover, the Activity entry with A549 was “Non-toxic”.

Take `CCCCC(Sc1ccc(OCCCOc2cccc(C(F)(F)F)c2)cc1)C(=O)O` (stereo not drawn): the pIC50 is 5.01 in series [1], 5.70 on Prostaglandin E synthase and 5.80 in series [3]. In the series on A549, the Activity entry is on record as “Non-toxic”.

As for `CCCCC(Sc1ccc(OCCCOc2cccc(C(C)C)c2)cc1)C(=O)O` (stereo not drawn), the pIC50 in series [1] is 5.22; on Prostaglandin E synthase, 5.57; in series [3], 5.85. Also, in the series with A549, the Activity entry was “Non-toxic”.

As for `CCCCC(Sc1ccc(OCCCOc2cccc(C)c2)cc1)C(=O)O` (stereo not drawn), the pIC50 in series [1] is under 5.00; at Prostaglandin E synthase it was under 5.00; in series [3] it was 5.32. Also, the Activity was 79.3% in series [2], “Non-toxic” with A549 and 58% in series [5].

For the compound `CCCCC(Cc1ccc(OCCCOc2cccc(C)c2C)cc1)C(=O)O` (stereo not drawn), the negative-log IC50 (pIC50) in series [1] is under 5.00; on Prostaglandin E synthase, 5.15; in series [3] it was 5.70. The Activity in series [2] was 70.8%; with A549, “Non-toxic”.

On to `CCCCC(Sc1ccc(OCCCOc2cccc3c2CCCC3)cc1)C(=O)OCC` (stereo not drawn), for which the Activity in series [4] was 87.4%; in series [2], 79.4%; in the series with A549 it was “Non-toxic”. The pIC50 in series [1] and in series [3] was under 5.00 each time.

For `CCCC[C@@H](Sc1ccc(OCCCOc2cccc(C)c2C)cc1)C(=O)O`, the pIC50 is 5.00 in series [1], 5.38 on Prostaglandin E synthase and 5.96 in series [3]. The Activity result with A549 is listed as “Non-toxic”.

For the compound `CCCCC(Sc1ccc(OCCCOc2ccc3ncccc3c2)cc1)C(=O)O` (stereo not drawn), the Activity in series [4] is 92.2%; in series [2], 59%; in the series with A549 it was “Non-toxic”. Further, the pIC50 (in series [1]; on Prostaglandin E synthase; in series [3]) was under 5.00 each time. Further, in series [5], the inhibition entry is “inactive”.

As for `CCCCC(Sc1ccc(OCCCOc2ccc(C)cc2)cc1)C(=O)O` (stereo not drawn), the pIC50 in series [1] is under 5.00; at Prostaglandin E synthase, 5.03; in series [3] it was 5.28. Further, the Activity in series [2] was 67.6%; with A549 it was “Non-toxic”.

In the case of `CCCCC(Sc1ccc(OCCCOc2cccc(C)c2C)cc1)C(=O)O` (stereo not drawn), the figures for the pIC50 (in series [1]; on Prostaglandin E synthase; in series [3]) were 5.06, 5.54 and 5.52, respectively. Further, the Activity entry in the series with A549 was “Non-toxic”.

On to `Cc1cccc(OCCCOc2ccc(CCC(=O)O)cc2)c1C`, for which the Activity in series [4] was 80%; in series [2] it was 81.8%; in the series on A549, “Non-toxic”; in series [5], 83.9%. The pIC50 (in series [1]; at Prostaglandin E synthase; in series [3]) was under 5.00 each time.

Regarding `CCCCC(Sc1ccc(OCCCOc2cccc(OC)c2)cc1)C(=O)O` (stereo not drawn), the results for the pIC50 (in series [1]; on Prostaglandin E synthase; in series [3]) were under 5.00, under 5.00 and 5.32, respectively. Besides, the results for the Activity (in series [2]; with A549; in series [5]) were 67.7%, “Non-toxic” and 59.1%, respectively.

Consider `CCCCC(Sc1ccc(OCCCOc2ccc3ncccc3c2)cc1)C(=O)OCC` (stereo not drawn), for which the pIC50 in series [1] is under 5.00; at Prostaglandin E synthase, under 5.00; in series [3], 6.10. Further, the Activity was 68.3% in series [2], “Non-toxic” in the series with A549 and 83.9% in series [5].
